Assay [1] concerns the target Class 1 histone deacetylase (Homo sapiens, UniProt Q13547+O15379+Q92769+Q9BY41). The assay can be described thus: Inhibition of class 1 HDAC in human HeLa cell nuclear extract using Boc-Lys(Ac)-AMC as substrate preincubated for 5 mins followed by substrate addition and measured after 30 mins by fluorescence assay. The class given is cell-based.
The target of another assay is Histone deacetylase 4 (Homo sapiens, UniProt P56524). Nature of the assay: Inhibition of recombinant human N-terminal GST-tagged/C-terminal His-tagged HDAC4 (627 to 1084 residues) expressed in baculovirus expression system using Boc-Lys(TFA)-AMC as substrate preincubated for 5 mins followed by substrate addition and measured after 30 mins by fluorescence assay.
Another assay has as its target Histone deacetylase 5 (Homo sapiens, UniProt Q9UQL6). Nature of the assay: Inhibition of recombinant human C-terminal His-tagged HDAC5 (656 to 1122 residues) expressed in baculovirus infected Sf9 insect cells using fluorogenic HDAC 2A substrate preincubated for 5 mins followed by substrate addition and measured after 30 mins by fluorescence assay.
The next assay addresses Histone deacetylase 9 (Homo sapiens, UniProt Q9UKV0). The assay can be described thus: Inhibition of recombinant human C-terminal His-tagged HDAC9 (604 to 1066 residues) expressed in baculovirus infected Sf9 cells using fluorogenic HDAC 2A substrate preincubated for 5 mins followed by substrate addition and measured after 30 mins by fluorescence assay.
Assay [2] addresses T1, Protein deacetylase HDAC6 (Homo sapiens, UniProt Q9UBN7).
T1 sequence (Q9UBN7 whole entry): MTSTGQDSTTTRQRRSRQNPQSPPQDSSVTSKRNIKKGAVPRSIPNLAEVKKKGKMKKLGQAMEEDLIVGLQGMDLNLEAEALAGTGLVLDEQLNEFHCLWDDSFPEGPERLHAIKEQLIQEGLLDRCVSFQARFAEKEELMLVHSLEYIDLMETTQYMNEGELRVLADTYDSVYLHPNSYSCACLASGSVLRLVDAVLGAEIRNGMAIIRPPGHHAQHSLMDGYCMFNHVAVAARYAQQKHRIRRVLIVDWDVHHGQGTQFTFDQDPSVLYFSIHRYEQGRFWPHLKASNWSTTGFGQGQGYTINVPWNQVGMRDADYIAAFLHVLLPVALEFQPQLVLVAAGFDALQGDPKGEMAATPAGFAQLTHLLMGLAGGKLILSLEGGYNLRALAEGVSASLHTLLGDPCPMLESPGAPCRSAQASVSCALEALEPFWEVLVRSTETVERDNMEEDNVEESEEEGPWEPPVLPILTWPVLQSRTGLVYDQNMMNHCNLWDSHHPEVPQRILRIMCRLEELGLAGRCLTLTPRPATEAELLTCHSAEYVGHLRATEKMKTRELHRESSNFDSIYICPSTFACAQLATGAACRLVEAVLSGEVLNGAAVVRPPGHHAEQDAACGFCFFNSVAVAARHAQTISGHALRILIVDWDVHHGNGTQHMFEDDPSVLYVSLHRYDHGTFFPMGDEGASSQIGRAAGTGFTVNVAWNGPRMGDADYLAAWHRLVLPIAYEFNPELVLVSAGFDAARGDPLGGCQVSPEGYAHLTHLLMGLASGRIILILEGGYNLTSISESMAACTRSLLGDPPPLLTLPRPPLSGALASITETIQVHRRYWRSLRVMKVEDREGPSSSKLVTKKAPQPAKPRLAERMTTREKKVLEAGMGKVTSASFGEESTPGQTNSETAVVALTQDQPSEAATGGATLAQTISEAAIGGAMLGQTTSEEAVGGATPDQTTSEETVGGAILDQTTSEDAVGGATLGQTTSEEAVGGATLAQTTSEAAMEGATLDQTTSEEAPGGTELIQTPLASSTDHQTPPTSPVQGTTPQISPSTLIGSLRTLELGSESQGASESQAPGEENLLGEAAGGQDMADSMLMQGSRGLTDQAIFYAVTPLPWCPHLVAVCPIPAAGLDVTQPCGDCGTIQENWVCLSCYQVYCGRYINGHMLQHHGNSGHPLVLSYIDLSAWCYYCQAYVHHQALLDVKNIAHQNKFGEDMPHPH
The assay can be described thus: Inhibition of recombinant human full-length N-terminal GST-tagged HDAC6 expressed in baculovirus infected Sf9 insect cells using Boc-Lys(Ac)-AMC as substrate preincubated for 5 mins followed by substrate addition and measured after 30 mins by fluorescence assay.

Assay [3] concerns the target T2, Amyloid-beta precursor protein (Homo sapiens, UniProt P05067). The assay can be described thus: Inhibition of amyloid beta (1 to 42) (unknown origin) self aggregation after 24 hrs by thioflavin-T fluorescence method. The method in brief:
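ThT aggregation assay. Compound at varying concentrations combined with 10 µM Aβ1-42 (1 mM DMSO stock), 10 µM ThT, 1 mM EDTA in 50 mM phosphate buffer (150 mM NaCl, pH 7.4). Incubated 24 h at 37 °C with shaking at 700 rpm; fluorescence ex 440/em 486 nm. 0.1% DMSO wells = 100% aggregation; compound wells without Aβ = background. IC50 from triplicates.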

For assay [4], the target named is T2, Amyloid-beta precursor protein. Nature of the assay: Disaggregation of self-induced amyloid beta (1 to 42) (unknown origin) preformed fibrils at 10 uM measured after 24 hrs by thioflavin-T fluorescence assay relative to control. In outline:
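Aβ1-42 (10 µM) with 10 µM ThT and 1 mM EDTA in 50 mM phosphate buffer (150 mM NaCl, pH 7.4) pre-aggregated 24 h at 37 °C, 700 rpm; fluorescence read (ex 440/em 486 nm). Compound then added and incubated a further 24 h at 37 °C before re-reading. Disaggregation = (first − second reading)/first reading. Triplicate.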

The target in a further assay is Acetylcholinesterase (Homo sapiens, UniProt P22303). The assay can be described thus: Inhibition of recombinant human C-terminal 6His-tagged AChE (Glu32 to Leu614 residues) expressed in CHO cells using acetylthiocholine iodide as substrate preincubated for 5 mins measured after 15 mins by DTNB reagent based assay. The method in brief: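 Enzyme, compounds, acetylthiocholine iodide and DTNB diluted in 100 mM phosphate buffer pH 7.4. AChE was preincubated with the compound at varying concentrations for 5 min at 37 °C. The reaction was started with 1 mM ATCI solution and run 15 min at 37 °C. 2 mM DTNB solution was then added for 5 min. Absorbance read at 412 nm. IC50 set 0.1% DMSO wells as 100% and no-enzyme wells as 0%. Run in triplicate.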

Another assay addresses T3, Histone deacetylase 7 (Homo sapiens, UniProt Q8WUI4).
T3 sequence (Q8WUI4 whole entry): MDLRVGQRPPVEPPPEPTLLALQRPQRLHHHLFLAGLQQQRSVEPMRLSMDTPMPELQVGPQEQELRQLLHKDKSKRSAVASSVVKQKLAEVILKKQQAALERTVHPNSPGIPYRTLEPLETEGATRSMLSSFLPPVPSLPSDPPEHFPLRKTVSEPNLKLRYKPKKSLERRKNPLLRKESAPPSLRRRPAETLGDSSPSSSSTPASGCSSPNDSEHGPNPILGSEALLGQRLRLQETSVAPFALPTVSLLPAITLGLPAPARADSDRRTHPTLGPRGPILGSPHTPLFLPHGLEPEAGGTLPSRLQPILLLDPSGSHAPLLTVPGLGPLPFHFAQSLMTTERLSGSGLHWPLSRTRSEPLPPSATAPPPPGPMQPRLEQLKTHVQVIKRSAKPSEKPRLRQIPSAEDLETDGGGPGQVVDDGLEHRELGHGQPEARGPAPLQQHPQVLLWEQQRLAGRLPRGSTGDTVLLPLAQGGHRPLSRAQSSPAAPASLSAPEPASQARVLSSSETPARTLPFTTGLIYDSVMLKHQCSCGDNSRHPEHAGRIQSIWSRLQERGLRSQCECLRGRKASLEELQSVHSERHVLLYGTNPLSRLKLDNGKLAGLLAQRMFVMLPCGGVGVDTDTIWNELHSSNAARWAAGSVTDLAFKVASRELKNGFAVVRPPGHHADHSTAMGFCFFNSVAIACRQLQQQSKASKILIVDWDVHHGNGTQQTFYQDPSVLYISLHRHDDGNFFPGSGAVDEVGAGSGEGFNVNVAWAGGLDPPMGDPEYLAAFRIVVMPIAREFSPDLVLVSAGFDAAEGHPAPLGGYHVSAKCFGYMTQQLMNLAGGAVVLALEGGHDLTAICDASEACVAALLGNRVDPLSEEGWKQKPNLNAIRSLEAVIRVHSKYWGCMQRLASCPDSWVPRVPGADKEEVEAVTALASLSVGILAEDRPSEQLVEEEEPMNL
The assay can be described thus: Inhibition of recombinant human N-terminal GST-tagged HDAC7 (518 to end residues) expressed in baculovirus infected Sf9 cells using fluorogenic HDAC 2A substrate preincubated for 5 mins followed by substrate addition and measured after 30 mins by fluorescence assay.

Histone deacetylase 9, sequence (Q9UKV0 whole entry, the tested form may be a part): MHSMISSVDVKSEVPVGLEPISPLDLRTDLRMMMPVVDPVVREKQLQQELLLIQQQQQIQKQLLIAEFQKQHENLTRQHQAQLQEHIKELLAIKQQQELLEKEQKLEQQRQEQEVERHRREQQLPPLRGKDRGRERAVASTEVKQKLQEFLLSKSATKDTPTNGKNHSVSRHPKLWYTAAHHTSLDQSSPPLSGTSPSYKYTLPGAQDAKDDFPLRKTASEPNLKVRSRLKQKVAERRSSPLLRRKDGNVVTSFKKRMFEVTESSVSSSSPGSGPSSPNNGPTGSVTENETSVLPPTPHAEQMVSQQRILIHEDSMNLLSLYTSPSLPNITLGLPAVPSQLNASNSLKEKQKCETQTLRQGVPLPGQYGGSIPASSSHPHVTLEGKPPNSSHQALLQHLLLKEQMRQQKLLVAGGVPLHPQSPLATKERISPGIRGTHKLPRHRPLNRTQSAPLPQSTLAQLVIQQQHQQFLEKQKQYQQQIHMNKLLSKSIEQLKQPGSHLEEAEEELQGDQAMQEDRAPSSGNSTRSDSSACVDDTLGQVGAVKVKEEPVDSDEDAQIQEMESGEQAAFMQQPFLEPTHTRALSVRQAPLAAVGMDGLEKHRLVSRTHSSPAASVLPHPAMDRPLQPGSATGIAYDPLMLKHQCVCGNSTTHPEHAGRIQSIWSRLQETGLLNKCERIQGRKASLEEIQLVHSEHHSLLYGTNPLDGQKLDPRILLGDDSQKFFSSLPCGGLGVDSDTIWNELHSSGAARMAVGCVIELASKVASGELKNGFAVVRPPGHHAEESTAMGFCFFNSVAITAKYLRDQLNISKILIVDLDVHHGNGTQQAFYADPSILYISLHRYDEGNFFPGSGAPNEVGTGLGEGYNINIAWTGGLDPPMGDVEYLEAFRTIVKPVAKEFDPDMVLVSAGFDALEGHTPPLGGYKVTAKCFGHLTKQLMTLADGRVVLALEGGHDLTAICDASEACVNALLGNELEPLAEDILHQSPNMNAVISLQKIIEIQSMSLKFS
Histone deacetylase 5, sequence (Q9UQL6 whole entry, the tested form may be a part): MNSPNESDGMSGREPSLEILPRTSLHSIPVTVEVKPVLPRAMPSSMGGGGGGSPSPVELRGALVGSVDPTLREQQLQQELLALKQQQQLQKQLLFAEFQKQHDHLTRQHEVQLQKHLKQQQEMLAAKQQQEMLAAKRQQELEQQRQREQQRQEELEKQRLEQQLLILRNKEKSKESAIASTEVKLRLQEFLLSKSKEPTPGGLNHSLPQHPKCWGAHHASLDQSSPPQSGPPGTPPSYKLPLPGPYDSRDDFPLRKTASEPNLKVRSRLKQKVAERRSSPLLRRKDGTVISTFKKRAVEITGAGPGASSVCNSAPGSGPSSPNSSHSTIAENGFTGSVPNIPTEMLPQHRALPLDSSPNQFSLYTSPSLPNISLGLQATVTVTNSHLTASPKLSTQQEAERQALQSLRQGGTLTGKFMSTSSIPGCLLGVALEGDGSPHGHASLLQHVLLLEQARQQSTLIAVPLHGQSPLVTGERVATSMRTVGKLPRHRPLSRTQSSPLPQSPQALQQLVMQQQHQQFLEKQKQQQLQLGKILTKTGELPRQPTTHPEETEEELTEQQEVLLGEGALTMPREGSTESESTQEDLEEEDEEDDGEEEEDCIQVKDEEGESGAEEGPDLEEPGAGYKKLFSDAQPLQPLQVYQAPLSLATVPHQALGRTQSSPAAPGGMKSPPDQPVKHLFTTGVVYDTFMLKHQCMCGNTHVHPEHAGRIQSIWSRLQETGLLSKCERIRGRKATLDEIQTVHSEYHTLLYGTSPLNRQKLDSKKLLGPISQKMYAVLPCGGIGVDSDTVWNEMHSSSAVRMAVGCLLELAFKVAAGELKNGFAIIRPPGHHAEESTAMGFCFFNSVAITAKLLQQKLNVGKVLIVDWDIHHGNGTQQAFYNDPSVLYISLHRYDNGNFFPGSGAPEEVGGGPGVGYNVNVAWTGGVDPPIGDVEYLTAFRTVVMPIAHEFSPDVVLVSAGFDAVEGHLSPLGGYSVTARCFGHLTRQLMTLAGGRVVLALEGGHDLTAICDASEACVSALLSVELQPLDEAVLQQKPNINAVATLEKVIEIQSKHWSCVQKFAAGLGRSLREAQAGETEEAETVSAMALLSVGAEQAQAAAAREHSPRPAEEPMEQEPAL
Acetylcholinesterase, sequence (P22303 whole entry): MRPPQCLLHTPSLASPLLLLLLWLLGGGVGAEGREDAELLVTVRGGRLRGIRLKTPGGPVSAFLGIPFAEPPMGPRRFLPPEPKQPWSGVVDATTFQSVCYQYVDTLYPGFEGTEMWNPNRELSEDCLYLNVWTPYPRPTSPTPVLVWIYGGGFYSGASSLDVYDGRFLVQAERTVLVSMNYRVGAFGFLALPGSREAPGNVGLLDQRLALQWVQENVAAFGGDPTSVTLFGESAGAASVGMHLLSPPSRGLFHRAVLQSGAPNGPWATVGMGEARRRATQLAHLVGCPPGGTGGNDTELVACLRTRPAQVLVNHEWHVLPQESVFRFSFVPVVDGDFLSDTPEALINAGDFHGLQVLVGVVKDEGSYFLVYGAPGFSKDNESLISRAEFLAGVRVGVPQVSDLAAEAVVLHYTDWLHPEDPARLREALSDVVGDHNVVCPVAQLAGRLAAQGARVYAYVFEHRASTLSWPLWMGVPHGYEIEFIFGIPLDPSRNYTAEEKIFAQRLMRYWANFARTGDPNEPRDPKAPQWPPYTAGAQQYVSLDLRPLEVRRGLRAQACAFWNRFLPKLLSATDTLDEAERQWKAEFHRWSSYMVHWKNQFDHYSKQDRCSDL
Histone deacetylase 4, sequence (P56524 whole entry, the tested form may be a part): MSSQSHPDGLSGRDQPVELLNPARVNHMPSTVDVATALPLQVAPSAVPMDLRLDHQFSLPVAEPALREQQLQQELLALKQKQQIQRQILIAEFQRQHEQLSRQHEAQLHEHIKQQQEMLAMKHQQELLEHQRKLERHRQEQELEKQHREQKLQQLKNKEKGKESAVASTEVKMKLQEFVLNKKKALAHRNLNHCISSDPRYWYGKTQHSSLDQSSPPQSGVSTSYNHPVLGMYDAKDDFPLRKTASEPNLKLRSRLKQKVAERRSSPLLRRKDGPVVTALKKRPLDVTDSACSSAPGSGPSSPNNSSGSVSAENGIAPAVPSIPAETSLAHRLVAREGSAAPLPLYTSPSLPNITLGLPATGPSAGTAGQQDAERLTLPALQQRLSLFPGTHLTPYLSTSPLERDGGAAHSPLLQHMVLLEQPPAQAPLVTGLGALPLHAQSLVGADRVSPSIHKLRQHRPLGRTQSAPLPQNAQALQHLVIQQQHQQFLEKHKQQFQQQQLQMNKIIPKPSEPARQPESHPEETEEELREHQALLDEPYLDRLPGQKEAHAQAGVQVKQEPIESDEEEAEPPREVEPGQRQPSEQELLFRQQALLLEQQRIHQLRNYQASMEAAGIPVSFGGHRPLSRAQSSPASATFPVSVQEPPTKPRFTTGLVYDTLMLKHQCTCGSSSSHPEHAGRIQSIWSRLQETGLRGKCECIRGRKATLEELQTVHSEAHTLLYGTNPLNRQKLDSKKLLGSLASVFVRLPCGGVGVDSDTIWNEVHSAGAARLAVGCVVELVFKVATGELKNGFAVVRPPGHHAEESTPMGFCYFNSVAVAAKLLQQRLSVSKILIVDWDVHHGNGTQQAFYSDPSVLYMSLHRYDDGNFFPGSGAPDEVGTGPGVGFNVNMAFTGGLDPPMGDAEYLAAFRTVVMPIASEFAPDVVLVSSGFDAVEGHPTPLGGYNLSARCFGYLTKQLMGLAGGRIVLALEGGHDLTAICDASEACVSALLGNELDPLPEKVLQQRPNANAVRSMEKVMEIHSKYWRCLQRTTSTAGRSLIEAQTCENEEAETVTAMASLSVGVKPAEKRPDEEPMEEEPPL
T2 sequence (P05067 whole entry): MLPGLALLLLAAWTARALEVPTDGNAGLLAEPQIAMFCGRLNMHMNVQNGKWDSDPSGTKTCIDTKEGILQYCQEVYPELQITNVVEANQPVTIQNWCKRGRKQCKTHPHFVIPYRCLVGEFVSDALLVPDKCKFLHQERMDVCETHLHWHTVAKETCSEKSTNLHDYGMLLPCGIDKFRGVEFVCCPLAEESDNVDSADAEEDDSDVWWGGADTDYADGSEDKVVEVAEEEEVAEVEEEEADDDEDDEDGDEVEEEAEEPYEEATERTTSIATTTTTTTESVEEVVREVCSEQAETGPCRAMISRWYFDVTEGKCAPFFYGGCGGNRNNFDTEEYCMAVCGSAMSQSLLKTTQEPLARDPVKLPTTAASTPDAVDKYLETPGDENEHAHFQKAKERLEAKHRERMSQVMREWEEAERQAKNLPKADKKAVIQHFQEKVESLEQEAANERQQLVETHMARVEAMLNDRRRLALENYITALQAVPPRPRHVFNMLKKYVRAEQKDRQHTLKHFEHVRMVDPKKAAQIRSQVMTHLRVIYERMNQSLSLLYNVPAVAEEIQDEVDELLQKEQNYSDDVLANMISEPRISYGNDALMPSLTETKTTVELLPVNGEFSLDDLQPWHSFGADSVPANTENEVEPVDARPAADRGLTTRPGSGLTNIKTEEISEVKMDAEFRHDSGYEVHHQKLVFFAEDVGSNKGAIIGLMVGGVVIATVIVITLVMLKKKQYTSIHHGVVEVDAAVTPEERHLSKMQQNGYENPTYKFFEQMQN

What is called IC50 is the midpoint of a concentration-inhibition curve. Broadly, the inhibition is the change of the read-out against control, counted positive when it falls. Low readings indicate a response near the control, high ones a response far below the control. On to `COc1ccc2nc3cc(Cl)ccc3c(Nc3ccc(C(=O)NO)cc3)c2n1`, for which the IC50 in assay [1] was 0.8 µM; on Histone deacetylase 4 it was greater than 40 µM; at Histone deacetylase 5, 15.2 µM; at Histone deacetylase 9 it was greater than 40 µM; in [2] it was 0.34 µM; in assay [3] it was 34.9 µM. Also, on Acetylcholinesterase, the IC50 came out at 9.25 µM. In assay [4], the inhibition stood at 53%.

As to `O=C(NO)c1ccc(Nc2c3ccccc3nc3ccc(OCc4ccccc4)cc23)cc1`, the IC50 turned out to be 3.5 µM in assay [1]; 3.1 µM on Histone deacetylase 7; 1.21 µM on Histone deacetylase 4; 0.43 µM on Histone deacetylase 5; 1.25 µM at Histone deacetylase 9; 0.22 µM in assay [2]. Moreover, the IC50 in assay [3] is 3 µM; on Acetylcholinesterase, 2.64 µM. The inhibition in assay [4] was determined as 57%.

On to `COc1cc2nc3ccccc3c(Nc3ccc(C(=O)NO)cc3)c2c(OC)c1OC`, for which the IC50 in assay [1] amounted to 0.81 µM; at Histone deacetylase 7 it was 4.57 µM; at Histone deacetylase 4, 15.7 µM; on Histone deacetylase 5, 4.23 µM; on Histone deacetylase 9, 4.95 µM; in assay [2] it was 0.16 µM. For the same compound, the results for the IC50 (in assay [3]; on Acetylcholinesterase) were 13 µM and 0.64 µM, respectively. This compound also yielded an inhibition in [4] of 42%.

Regarding `O=C(NO)c1ccc(Nc2c3ccccc3nc3ccc(F)cc23)cc1`, the IC50 was 0.25 µM in assay [1]; 3.04 µM at Histone deacetylase 4; 0.69 µM at Histone deacetylase 5; 0.52 µM on Histone deacetylase 9; 0.029 µM in assay [2]; greater than 20 µM in assay [3]. Also, at Acetylcholinesterase, the IC50 came out at 0.6 µM. Further, the inhibition in assay [4] stood at 38%.

As to `O=C(NO)c1ccc(Nc2c3c(nc4ccccc24)CCCC3)cc1`, the IC50 in assay [1] is greater than 40 µM; on Histone deacetylase 7, greater than 40 µM; at Histone deacetylase 4 it was greater than 40 µM; on Histone deacetylase 5 it was 17.5 µM; on Histone deacetylase 9, greater than 40 µM; in assay [2], 3.55 µM. Also, the IC50 in [3] is greater than 20 µM; at Acetylcholinesterase, 1.97 µM. Moreover, the inhibition in [4] turned out to be 0%.

With `O=C(NO)c1ccc(Nc2c3ccccc3nc3ccc(OC(F)(F)F)cc23)cc1`, the IC50 in assay [1] was determined as 0.67 µM; at Histone deacetylase 4, 14.7 µM; at Histone deacetylase 5, 15.8 µM; on Histone deacetylase 9, 31.1 µM; in assay [2], 0.029 µM; in assay [3], 3.5 µM. Further, the IC50 on Acetylcholinesterase was 3.65 µM. The compound further had an inhibition in assay [4] of 53%.

As to `c1ccc2nc3ccccc3cc2c1` [ACRIDINE], the IC50 on Acetylcholinesterase amounted to 6.84 µM.

`O=C(CCCCCCC(=O)Nc1ccccc1)NO` [VORINOSTAT] showed an IC50 in [3] greater than 20 µM. This compound registered an inhibition in [4] of 0%.

For the compound `O=C(NO)c1ccc(Nc2ccnc3ccccc23)cc1`, the IC50 in assay [1] was 0.6 µM; at Histone deacetylase 4 it was greater than 40 µM; at Histone deacetylase 5 it was 3.37 µM; at Histone deacetylase 9 it was 13.2 µM; in assay [2] it was 0.039 µM; in assay [3], greater than 20 µM. In addition, the IC50 at Acetylcholinesterase came to 0.83 µM. The compound further gave an inhibition in assay [4] of 0%.

Regarding `O=c1c(O)c(-c2ccc(O)cc2O)oc2cc(O)cc(O)c12` [MORIN], the IC50 in assay [3] came out at 8.5 µM.

Consider `O=C(Cc1ccc(Nc2c3ccccc3nc3ccccc23)cc1)NO`, for which the IC50 was determined as 2.07 µM in [1]; 1.94 µM on Histone deacetylase 7; 26.6 µM at Histone deacetylase 4; 1.66 µM at Histone deacetylase 5; 6.42 µM on Histone deacetylase 9; 0.074 µM in assay [2].

For the compound `O=C(NO)c1cccc(Nc2c3ccccc3nc3ccccc23)c1`, the IC50 is greater than 40 µM in assay [1]; 29.4 µM at Histone deacetylase 4; 20.8 µM at Histone deacetylase 5; 12.2 µM at Histone deacetylase 9; 4.69 µM in [2].

As for `O=C(CCc1ccc(Nc2c3ccccc3nc3ccccc23)cc1)NO`, the IC50 was 0.1 µM in assay [1]; 7.06 µM at Histone deacetylase 4; 2.58 µM on Histone deacetylase 5; 29 µM on Histone deacetylase 9; 0.14 µM in assay [2].

Source of the values: ChEMBL document CHEMBL4680220, “Synthesis and biological evaluation of acridine-based histone deacetylase inhibitors as multitarget agents against Alzheimer's disease” (Eur J Med Chem, 2020).
